Measurements published in ChEMBL document CHEMBL1151724, “Sesquiterpene lactones from Gonospermum gomerae and G. fruticosum and their cytotoxic activities” (J Nat Prod, 2008).
Calls of active or inactive are those of the source. The rule behind the calls is not given here.

Experiments:
SK-MEL-1 [1] = experiment: Induction of apoptosis in human SK-MEL-1 cells assessed as apoptotic bodies at 30 uM after 24 hrs by fluorescence microscopy; type: functional, cell-based
In short: (§1)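 HL-60 or SK-MEL-1 cells exposed to 30 µM, then DNA-stained with Hoechst 33258 (bisbenzimide). Chromatin condensation, fragmentation and apoptotic bodies assessed by fluorescence microscopy.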

HL-60 [2] = experiment: Cell cycle arrest in human HL-60 cells assessed as accumulation at G0/G1 phase at 30 uM after 48 hrs by flow cytometry; type: functional
In short: (§2)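 Cells grown in RPMI 1640 with 10% heat-inactivated FBS at 37 °C, 5% CO2, exposed to 30 µM for 48 h. Washed in ice-cold PBS, fixed in 75% ethanol at -20 °C for 1 h, then stained with 50 µg/mL propidium iodide plus 100 µg/mL RNase A for 1 h at 37 °C in the dark. Phase distribution read by flow cytometry; mean ± SEM of two experiments.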

HL-60 [3] = experiment: Cell cycle arrest in human HL-60 cells assessed as accumulation at sub G0/G1 phase at 30 uM after 48 hrs by flow cytometry; type: functional; in short: as §2
HL-60 [4] = experiment: Cell cycle arrest in human HL-60 cells assessed as accumulation at G2-M phase at 30 uM after 48 hrs by flow cytometry; type: functional; in short: as §2
SK-MEL-1 [5] = experiment: Cytotoxicity against human SK-MEL-1 cells after 72 hrs by MTT assay; type: functional, cell-based; conditions: SK-MEL-1, 72 h
In short: (§3)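 Exponentially growing cells, 1 × 10^4 per well in RPMI 1640 with 10% FBS, treated with 0.3-100 µM for 72 h. DMSO at most 0.1% (v/v). Viability read by MTT reduction as absorbance at 570 nm and expressed as survival relative to control wells. IC50 obtained by curve fitting; means ± SE of three independent experiments, each in triplicate.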

HL-60 [6] = experiment: Induction of apoptosis in human HL-60 cells at 30 uM after 48 hrs by flow cytometry; type: functional
In short: (§4)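 HL-60 cells exposed to 30 µM for 48 h. Hypodiploid (apoptotic) fraction quantified by flow cytometry; average ± SE of triplicate determinations from a representative experiment.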

SK-MEL-1 [7] = experiment: Induction of apoptosis in human SK-MEL-1 cells assessed as fragmentated and condensed chromatin at 30 uM after 24 hrs by fluorescence microscopy; type: functional, cell-based; in short: as §1
HL-60 [8] = experiment: Induction of apoptosis in human HL-60 cells assessed as internucleosomal DNA fragmentation at 30 uM after 24 hrs by ethidium bromide assay; type: functional, cell-based
In short: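 HL-60 cells exposed to 30 µM for 24 h. Total cellular DNA isolated, electrophoresed on 2% agarose, stained with ethidium bromide and inspected under UV for internucleosomal laddering.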

HL-60 [9] = experiment: Cell cycle arrest in human HL-60 cells assessed as accumulation at S phase at 30 uM after 48 hrs by flow cytometry; type: functional; in short: as §2
HL-60 [10] = experiment: Effect on cell death in human HL-60 cells assessed as induction of procaspase 3 cleavage at 30 uM; type: functional, cell-based
In short: (§5)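 HL-60 cells (1 × 10^6) treated in RPMI 1640, lysed in Tris-HCl pH 6.8 with 2% SDS and boiled. Lysates run on 12% SDS-PAGE, transferred to PVDF and probed with anti-caspase-3, -6 or -7 antibodies, then HRP secondary. Bands detected by chemiluminescence; loading checked by Ponceau S staining. One representative blot of three.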

HL-60 [11] = experiment: Effect on cell death in human HL-60 cells assessed as induction of procaspase 6 cleavage at 30 uM; type: functional, cell-based; in short: as §5
HL-60 [12] = experiment: Induction of apoptosis in human HL-60 cells assessed as apoptotic bodies at 30 uM after 24 hrs by fluorescence microscopy; type: functional, cell-based; in short: as §1
HL-60 [13] = experiment: Induction of apoptosis in human HL-60 cells assessed as fragmentated and condensed chromatin at 30 uM after 24 hrs by fluorescence microscopy; type: functional, cell-based; in short: as §1
U-937 = experiment: Cytotoxicity against human U937 cells after 72 hrs by MTT assay; type: functional, cell-based; conditions: U-937, 72 h; in short: as §3
A549 = experiment: Cytotoxicity against human A549 cells after 72 hrs by MTT assay; type: functional, cell-based; conditions: A549, 72 h; in short: as §3
HL-60 [14] = experiment: Cytotoxicity against human HL-60 cells after 72 hrs by MTT assay; type: functional, cell-based; conditions: HL-60, 72 h; in short: as §3
HL-60 [15] = experiment: Effect on cell death in human HL-60 cells assessed as induction of procaspase 7 cleavage at 30 uM; type: functional, cell-based; in short: as §5
HL-60 [16] = experiment: Induction of apoptosis in human HL-60 cells upto 30 uM after 48 hrs by flow cytometry; type: functional, cell-based; in short: as §4

C=C1CC[C@@H](OC(C)=O)[C@]2(C)C[C@H](OC(C)=O)[C@H]3C(=C)C(=O)O[C@@H]3C12 (stereo not given in full)
Activity (SK-MEL-1 [1]): Active | Activity (HL-60 [2]): 26.8% | Activity (HL-60 [3]): 30% | Activity (HL-60 [4]): 18.5% | IC50 (SK-MEL-1 [5]): 14.3 µM | Activity (HL-60 [6]): 30% | Activity (SK-MEL-1 [7]): Active | Activity (HL-60 [8]): Active | Activity (HL-60 [9]): 22% | Activity (HL-60 [10]): Active | Activity (HL-60 [11]): Active | Activity (HL-60 [12]): Active | Activity (HL-60 [13]): Active | IC50 (U-937): 9.2 µM | IC50 (A549): 72.4 µM | IC50 (HL-60 [14]): 9.4 µM | Activity (HL-60 [15]): Active

C=C1C(=O)O[C@H]2C[C@@]3(C)[C@H](O)CCC(=C)[C@H]3[C@@H](OC(=O)/C(C)=C/C)[C@H]12
Activity (HL-60 [16]): inactive

C=C1C(=O)O[C@H]2C[C@@]3(C)[C@H](O)CC[C@@](C)(O)[C@H]3[C@@H](O)[C@H]12
Activity (HL-60 [16]): inactive

C=C1C(=O)O[C@H]2C[C@@]3(C)[C@H](OC(C)=O)CC[C@@](C)(O)[C@H]3[C@@H](O)[C@H]12
IC50 (SK-MEL-1 [5]): > 100 µM | Activity (HL-60 [16]): inactive | IC50 (U-937): > 100 µM | IC50 (A549): > 100 µM | IC50 (HL-60 [14]): > 100 µM

C=C1C(=O)O[C@H]2/C=C(/C)[C@@H](O)CC/C(C)=C/[C@@H](OC(=O)/C(C)=C/C)[C@H]12
Activity (HL-60 [16]): inactive

COc1cc([C@@H]2c3cc4c(cc3[C@@H](O[C@@H]3O[C@@H]5CO[C@@H](C)O[C@H]5[C@H](O)[C@H]3O)[C@H]3COC(=O)[C@H]23)OCO4)cc(OC)c1O [ETOPOSIDE]
Activity (HL-60 [2]): 29.4% | Activity (HL-60 [3]): 47.7% | Activity (HL-60 [4]): 2.6% | IC50 (SK-MEL-1 [5]): > 30 µM | Activity (HL-60 [9]): 17.1% | IC50 (U-937): 0.92 µM | IC50 (A549): 5.9 µM | IC50 (HL-60 [14]): 0.25 µM

C=CC(C)(O)C/C=C/C(C)(O)CCC(OC(C)=O)C(=C)C (stereo not given)
Activity (HL-60 [16]): inactive

C=C1C(=O)O[C@H]2[C@H]1[C@@H](O)C[C@@]1(C)[C@H](O)CCC(=C)[C@@H]21
Activity (HL-60 [16]): inactive

C=C1C(=O)O[C@H]2C[C@@]3(C)[C@H](OC(C)=O)CC[C@@](C)(O)[C@H]3[C@@H](OC(C)=O)[C@H]12
Activity (SK-MEL-1 [1]): Active | Activity (HL-60 [2]): 39.3% | Activity (HL-60 [3]): 11.8% | Activity (HL-60 [4]): 21.8% | IC50 (SK-MEL-1 [5]): 27.9 µM | Activity (HL-60 [6]): 12% | Activity (SK-MEL-1 [7]): Active | Activity (HL-60 [8]): Active | Activity (HL-60 [9]): 21.5% | Activity (HL-60 [10]): Active | Activity (HL-60 [11]): Active | Activity (HL-60 [12]): Active | Activity (HL-60 [13]): Active | IC50 (U-937): 10.4 µM | IC50 (A549): > 100 µM | IC50 (HL-60 [14]): 13.3 µM | Activity (HL-60 [15]): Active

C=C1C(=O)O[C@H]2C[C@@]3(C)[C@H](OC(C)=O)CCC(=C)[C@H]3[C@@H](OC(=O)/C(C)=C/C)[C@H]12
Activity (HL-60 [16]): inactive

C=C1C(=O)O[C@H]2/C=C(/C)[C@@H](OC(C)=O)CC/C(C)=C/[C@@H](OC(=O)/C(C)=C/C)[C@H]12
Activity (HL-60 [16]): inactive

C=C1C[C@@H]2OC(=O)C(=C)[C@H]2[C@H](OC(=O)/C(C)=C\C)/C=C(\C)CCC1=O
Activity (HL-60 [16]): inactive
